Laboratory results: ChEMBL document CHEMBL1255544, “Synthesis and evaluation of novel chloropyrrole molecules designed by molecular hybridization of common pharmacophores as potential antimicrobial agents” (2010)
≈ marks a conversion by molar mass, not a printed value. Calls of active or inactive are those of the source. No cut-off for these calls is given here.

Tests used:
Staphylococcus aureus [1] = assay: Antimicrobial activity against Staphylococcus aureus ATCC 25923 after 24 hrs by broth dilution method; type: functional; conditions: ATCC 25923, 24 h
Summary of the method: (§1)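 MIC by broth dilution: the lowest concentration (highest dilution) that arrested bacterial or fungal growth. Strains were E. coli ATCC-25922, S. aureus ATCC-25923, P. aeruginosa ATCC-27853 and C. albicans.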

Escherichia coli [2] = assay: Antimicrobial activity against Escherichia coli ATCC […] after 24 hrs by disk diffusion method; type: functional
Summary of the method: (§2)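 Zone of inhibition by disc diffusion against E. coli ATCC-25922, S. aureus ATCC-25923, P. aeruginosa ATCC-27853 and recultured Klebsiella pneumoniae.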

Staphylococcus aureus [3] = assay: Antimicrobial activity against Staphylococcus aureus ATCC 25923 after 24 hrs by disk diffusion method; type: functional; summary of the method: as §2
Candida albicans [4] = assay: Antimicrobial activity against Candida albicans after 48 hrs by broth dilution method; type: functional; summary of the method: as §1
Escherichia coli [5] = assay: Antimicrobial activity against Escherichia coli ATCC […] after 24 hrs by broth dilution method; type: functional; summary of the method: as §1
Pseudomonas aeruginosa [6] = assay: Antimicrobial activity against Pseudomonas aeruginosa ATCC 27853 at 100 ug/ml after 24 hrs by broth dilution method; type: functional, organism-based
Klebsiella pneumoniae [7] = assay: Antimicrobial activity against Klebsiella pneumoniae at 100 ug/ml after 24 hrs by broth dilution method; type: functional, organism-based
Candida albicans [8] = assay: Antimicrobial activity against Candida albicans after 48 hrs by agar dilution method; type: functional
Summary of the method: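 Candida albicans tested by agar dilution, with compounds in DMSO.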

Pseudomonas aeruginosa [9] = assay: Antimicrobial activity against Pseudomonas aeruginosa ATCC 27853 after 24 hrs by broth dilution method; type: functional; conditions: ATCC 27853, 24 h; summary of the method: as §1
Pseudomonas aeruginosa [10] = assay: Antimicrobial activity against Pseudomonas aeruginosa ATCC 27853 after 24 hrs by disk diffusion method; type: functional; summary of the method: as §2
Klebsiella pneumoniae [11] = assay: Antimicrobial activity against Klebsiella pneumoniae after 24 hrs by disk diffusion method; type: functional; summary of the method: as §2
Klebsiella pneumoniae [12] = assay: Antimicrobial activity against Klebsiella pneumoniae after 24 hrs by broth dilution method

SMILES | MIC (Staphylococcus aureus [1]) [µg/mL] | diameter of the inhibition zone (DIZ) (Escherichia coli [2]) [mm] | diameter of the inhibition zone (DIZ) (Staphylococcus aureus [3]) [mm] | MIC (Candida albicans [4]) [µg/mL] | MIC (Escherichia coli [5]) [µg/mL] | Activity (Pseudomonas aeruginosa [6]) | Activity (Klebsiella pneumoniae [7]) | diameter of the inhibition zone (DIZ) (Candida albicans [8]) [mm] | MIC (Pseudomonas aeruginosa [9]) [µg/mL] | diameter of the inhibition zone (DIZ) (Pseudomonas aeruginosa [10]) [mm] | diameter of the inhibition zone (DIZ) (Klebsiella pneumoniae [11]) [mm] | Zone of inhibition (Escherichia coli [2]; Escherichia coli, ATCC 2522, 24 h) [mm] | MIC (Klebsiella pneumoniae [12]) [µg/mL] | diameter of the inhibition zone (DIZ) (Staphylococcus aureus [3]; Staphylococcus aureus, ATCC 25923, 24 h) [mm] | Zone of inhibition (Klebsiella pneumoniae [11]; Klebsiella pneumoniae, 24 h) [mm]
COc1ccc(/C=C/C(=O)c2ccc(Cl)[nH]2)cc1OC | 25 (≈ 85.7 µM) | 13 | 13 | 100 (≈ 343 µM) | 25 (≈ 85.7 µM) | inactive | inactive | 14 |  |  |  |  |  |  | 
COc1ccc(/C=C/C(=O)c2cc(Cl)c(Cl)[nH]2)cc1 | 12.5 (≈ 42.2 µM) | 13 | 20 | 50 (≈ 169 µM) | 12.5 (≈ 42.2 µM) |  |  | 12 | 100 (≈ 338 µM) | 17 | 18 |  |  |  | 
O=C(N/N=C/c1ccc(Cl)cc1)c1cc(Cl)c(Cl)[nH]1 | 1.56 (≈ 4.93 µM) | 22 | 24 | 12.5 (≈ 39.5 µM) | 3.12 (≈ 9.87 µM) |  |  | 20 | 25 (≈ 79 µM) | 16 | 20 |  |  |  | 
O=C(O)c1cn(C2CC2)c2cc(N3CCNCC3)c(F)cc2c1=O [CIPROFLOXACIN] | 1.56 (≈ 4.71 µM) |  |  |  | 1.06 (≈ 3.2 µM) |  |  |  | 3.12 (≈ 9.43 µM) |  |  | 25 | 1.56 (≈ 4.71 µM) | 20 | 26
COc1ccc(/C=C/C(=O)c2cc(Cl)c(Cl)[nH]2)cc1OC | 3.12 (≈ 9.58 µM) | 15 | 24 | 50 (≈ 153 µM) | 6.25 (≈ 19.2 µM) |  |  | 18 | 25 (≈ 76.6 µM) | 17 | 18 |  |  |  | 
COc1ccc(/C=C/C(=O)c2ccc(Cl)[nH]2)cc1 | 25 (≈ 95.5 µM) | 10 | 17 | 100 (≈ 382 µM) | 50 (≈ 191 µM) | inactive | inactive | 14 |  |  |  |  |  |  | 
O=C(/C=C/c1ccco1)c1cc(Cl)c(Cl)[nH]1 | 1.56 (≈ 6.09 µM) | 21 | 25 | 50 (≈ 195 µM) | 3.12 (≈ 12.2 µM) |  |  | 14 | 25 (≈ 97.6 µM) | 17 | 15 |  |  |  | 
O=C(/C=C/c1ccco1)c1ccc(Cl)[nH]1 | 25 (≈ 113 µM) | 16 | 15 | 100 (≈ 451 µM) | 12.5 (≈ 56.4 µM) | inactive | inactive | 10 |  |  |  |  |  |  | 
COc1ccc(OC)c(/C=N/NC(=O)c2cc(Cl)c(Cl)[nH]2)c1 | 1.56 (≈ 4.56 µM) | 20 | 24 | 12.5 (≈ 36.5 µM) | 3.12 (≈ 9.13 µM) |  |  | 24 | 25 (≈ 73.1 µM) | 13 | 18 |  |  |  | 
COc1ccc(/C=N/NC(=O)c2cc(Cl)c(Cl)[nH]2)cc1 | 6.25 (≈ 20 µM) | 19 | 20 | 12.5 (≈ 40 µM) | 12.5 (≈ 40 µM) |  |  | 24 | 25 (≈ 80.1 µM) | 20 | 16 |  |  |  | 
O=C(/C=C/c1ccco1)c1cc(Cl)c[nH]1 | 12.5 (≈ 56.4 µM) | 20 | 22 | 50 (≈ 226 µM) | 12.5 (≈ 56.4 µM) |  | inactive | 18 | 25 (≈ 113 µM) | 17 |  |  |  |  | 
